Laboratory results published in ChEMBL document CHEMBL1145160, “Neoclerodane diterpenes as a novel scaffold for mu opioid receptor ligands” (J Med Chem, 2005).
Activity calls are given as the source filed them. The rule behind the calls is not given here.

Columns and labels:
[1] = biological target: Opioid receptors; mu & kappa (Homo sapiens) (UniProt P41145+P35372); experiment: Relative affinity for human opioid receptor mu1 and kappa1; format: protein assay
[2] = biological target: Opioid receptors; delta & kappa (Homo sapiens) (UniProt P41145+P41143); experiment: Relative affinity for human opioid receptor delta1 and kappa1; format: protein assay
Sequence of Opioid receptors; delta & kappa (Homo sapiens) (P41143 whole entry, looked up): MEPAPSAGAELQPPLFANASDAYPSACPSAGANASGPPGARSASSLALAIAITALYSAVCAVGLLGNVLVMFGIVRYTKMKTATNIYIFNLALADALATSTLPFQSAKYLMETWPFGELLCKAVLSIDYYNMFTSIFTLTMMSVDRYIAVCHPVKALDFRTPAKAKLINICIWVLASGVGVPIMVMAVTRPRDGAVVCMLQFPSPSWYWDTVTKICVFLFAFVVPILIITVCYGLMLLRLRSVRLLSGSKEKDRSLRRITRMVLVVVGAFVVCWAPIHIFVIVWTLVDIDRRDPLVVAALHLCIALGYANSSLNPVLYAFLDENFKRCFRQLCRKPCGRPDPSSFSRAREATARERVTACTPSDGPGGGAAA
Sequence of Opioid receptors; delta & kappa (Homo sapiens) (P41145 whole entry, looked up): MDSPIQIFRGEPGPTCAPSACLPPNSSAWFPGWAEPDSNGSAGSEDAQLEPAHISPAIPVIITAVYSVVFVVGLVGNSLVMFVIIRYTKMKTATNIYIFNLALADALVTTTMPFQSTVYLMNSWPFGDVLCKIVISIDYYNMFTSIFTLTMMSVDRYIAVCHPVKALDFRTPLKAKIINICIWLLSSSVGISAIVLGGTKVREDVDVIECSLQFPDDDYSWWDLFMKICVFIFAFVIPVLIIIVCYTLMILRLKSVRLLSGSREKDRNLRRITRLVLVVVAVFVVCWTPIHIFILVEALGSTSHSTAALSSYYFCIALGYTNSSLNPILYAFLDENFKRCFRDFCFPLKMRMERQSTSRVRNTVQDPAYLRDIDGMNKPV

[3] = biological target: T1, Mu-type opioid receptor (Homo sapiens, UniProt P35372); experiment: Inhibition of [125I]- IOXY binding to human Opioid receptor mu1
T1 sequence (P35372 whole entry): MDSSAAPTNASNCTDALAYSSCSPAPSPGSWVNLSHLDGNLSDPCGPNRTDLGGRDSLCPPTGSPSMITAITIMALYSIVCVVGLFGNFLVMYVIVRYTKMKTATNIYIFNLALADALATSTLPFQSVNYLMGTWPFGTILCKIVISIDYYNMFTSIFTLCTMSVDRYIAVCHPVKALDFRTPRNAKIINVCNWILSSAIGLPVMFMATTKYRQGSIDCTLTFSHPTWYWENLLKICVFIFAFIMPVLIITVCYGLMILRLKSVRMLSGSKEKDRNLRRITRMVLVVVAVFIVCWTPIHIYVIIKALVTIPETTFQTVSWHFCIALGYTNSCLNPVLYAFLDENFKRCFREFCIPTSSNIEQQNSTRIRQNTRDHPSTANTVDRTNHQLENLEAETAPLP

[4] = biological target: T2, Delta-type opioid receptor (Homo sapiens, UniProt P41143); experiment: Inhibition of [125I]- IOXY binding to human Opioid receptor delta1
T2 sequence (P41143 whole entry): as the sequence (P41143 whole entry, looked up) above

[5] = biological target: T3, Kappa-type opioid receptor (Homo sapiens, UniProt P41145); experiment: Stimulation of [35S]GTP-gamma-S, binding to Opioid receptor kappa1 expressed in CHO cells; format: functional, cell-based
T3 sequence (P41145 whole entry): as the sequence (P41145 whole entry, looked up) above
Method in brief: (§1)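 Membranes from CHO cells stably transfected with DNA for the human μ, δ or κ opioid receptor; agonist-stimulated [35S]GTPγS binding measured; potency given as EC50 ± SD, efficacy as Emax.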

[6] = biological target: T3, Kappa-type opioid receptor; experiment: Stimulatory effect on [35S]GTP gammaS binding to Opioid receptor kappa1 expressed in CHO cells compared to 500 nM U50,488; format: functional, cell-based; method in brief: as §1
[7] = biological target: T3, Kappa-type opioid receptor; experiment: Inhibition of [125I]- IOXY binding to human Opioid receptor kappa1
[8] = system: Mus musculus; experiment: In vivo opioid receptor activity in mouse hot plate assay
[9] = biological target: T2, Delta-type opioid receptor; experiment: Stimulation of [35S]-GTP gammaS binding to Opioid receptor delta 1 expressed in CHO cells; ND = Not determined; format: functional, cell-based; method in brief: as §1
[10] = biological target: T1, Mu-type opioid receptor; experiment: Stimulation of [35S]GTP-gamma-S, binding to Opioid receptor mu1 expressed in CHO cells; ND = Not determined; format: functional, cell-based; method in brief: as §1
[11] = biological target: T1, Mu-type opioid receptor; experiment: Stimulatory effect on [35S]-GTP gammaS binding to Opioid receptor mu1 expressed in CHO cells compared to 10 uM DAMGO; format: cell-based; method in brief: as §1
[12] = biological target: T1, Mu-type opioid receptor; experiment: Stimulatory effect on [35S]-GTP gammaS binding to Opioid receptor mu1 expressed in CHO cells compared to 10 uM DAMGO; ND = Not determined; format: cell-based; method in brief: as §1
[13] = system: Mus musculus; experiment: In vivo opioid receptor activity in mouse tail flick assay; format: functional
[14] = system: Mus musculus; experiment: In vivo opioid receptor activity in mouse p-phenylquinone writhing assay; format: functional
[15] = system: Mus musculus; experiment: In vivo antinociceptive activity against opioid receptor in mouse hot plate […] assay; No inhibition (inactive at 30 uM); format: functional, organism-based
[16] = system: Mus musculus; experiment: In vivo antinociceptive activity against opioid receptor in mouse p-phenylquinone writhing test; No inhibition (inactive at 1 uM); format: functional, organism-based
[17] = biological target: T1, Mu-type opioid receptor; experiment: Stimulation of [35S]GTP-gamma-S, binding to Opioid receptor mu1 expressed in CHO cells; format: functional, cell-based; method in brief: as §1

Sequence of Opioid receptors; mu & kappa (Homo sapiens) (P35372 whole entry, looked up): as the sequence (P35372 whole entry) above
Sequence of Opioid receptors; mu & kappa (Homo sapiens) (P41145 whole entry, looked up): as the sequence (P41145 whole entry, looked up) above

SMILES | Selectivity [1] | Selectivity [2] | Ki [3] [µM] | Ki [4] [µM] | EC50 [5] [µM] | Emax [6] [%] | other results
COC(=O)C(=O)O[C@H]1C[C@@H](C(=O)OC)[C@]2(C)CC[C@H]3C(=O)O[C@H](c4ccoc4)C[C@]3(C)[C@H]2C1=O | > 30 | > 30 | > 10 | > 10 |  |  | 
COC(=O)[C@@H]1C[C@H](OS(C)(=O)=O)C(=O)[C@H]2[C@@]1(C)CC[C@H]1C(=O)O[C@H](c3ccoc3)C[C@]21C |  |  |  | > 10 | 0.03 | 112 | 
COC(=O)[C@@H]1C[C@H](O)[C@H](O)[C@H]2[C@@]1(C)CC[C@H]1C(=O)O[C@H](c3ccoc3)C[C@]21C | 2 | > 3 | 5.74 | > 10 |  |  | Ki [7]: 3.19 µM
CN1CC[C@]23c4c5ccc(O)c4O[C@H]2[C@@H](O)C=C[C@H]3[C@H]1C5 [MORPHINE] |  |  |  |  |  |  | ED50 [8]: 0.8 mg/kg
COC(=O)[C@@H]1C[C@H](O)[C@H](O)[C@@H]2[C@@]3(C)C[C@@H](c4ccoc4)OC(=O)[C@H]3CC[C@]21C |  |  | > 10 | > 10 |  |  | Ki [7]: > 10 µM
CCC(=O)O[C@H]1C[C@@H](C(=O)OC)[C@]2(C)CC[C@H]3C(=O)O[C@H](c4ccoc4)C[C@]3(C)[C@H]2C1=O |  | 2730 | > 1 | 6.69 | 0.14 | 110 | 
C=C(C)C(=O)O[C@H]1C[C@@H](C(=O)OC)[C@]2(C)CC[C@H]3C(=O)O[C@H](c4ccoc4)C[C@]3(C)[C@H]2C1=O | 7 | 210 | 0.26 | 8.88 |  |  | 
COC(=O)[C@@H]1C[C@H](OC(=O)Nc2ccccc2)C(=O)[C@H]2[C@@]1(C)CC[C@H]1C(=O)O[C@H](c3ccoc3)C[C@]21C | 0.2 | 2 |  |  | 0.48 | 100 | EC50 [9]: 2.53 µM; EC50 [10]: 0.59 µM; Emax [11]: 92%
COC(=O)[C@@H]1C[C@H](O[Si](C)(C)C)C(=O)[C@H]2[C@@]1(C)CC[C@H]1C(=O)O[C@H](c3ccoc3)C[C@]21C | > 7 | > 7 | > 10 | > 10 |  |  | 
COC(=O)[C@@H]1C[C@H](OC(=N)C(Cl)(Cl)Cl)C(=O)[C@H]2[C@@]1(C)CC[C@H]1C(=O)O[C@H](c3ccoc3)C[C@]21C | > 150 | 95 | > 10 |  |  |  | 
COC(=O)[C@@H]1C[C@H](OC(=O)c2cccnc2)C(=O)[C@H]2[C@@]1(C)CC[C@H]1C(=O)O[C@H](c3ccoc3)C[C@]21C | 0.04 | 3 |  | 4.82 | 5.74 | 76 | EC50 [10]: 2.1 µM; Emax [12]: 110%
C=CCNC(=O)O[C@H]1C[C@@H](C(=O)OC)[C@]2(C)CC[C@H]3C(=O)O[C@H](c4ccoc4)C[C@]3(C)[C@H]2C1=O | 5 | 55 | 0.64 | 6.46 |  |  | 
COC(=O)[C@@H]1C[C@H](OC(C)=O)C(=O)[C@H]2[C@@]1(C)CC[C@H]1C(=O)O[C@H](c3ccoc3)C[C@]21C [SALVINORIN A] |  |  |  |  |  |  | ED50 [13]: 1.98 mg/kg; ED50 [14]: 0.59 mg/kg; inhibition [15]: inactive; inhibition [16]: inactive
COC(=O)[C@@H]1C[C@H](OC(=O)C(C)C)C(=O)[C@H]2[C@@]1(C)CC[C@H]1C(=O)O[C@H](c3ccoc3)C[C@]21C | 196 |  | 2.98 | > 10 | 0.36 | 105 | 
COC(=O)[C@@H]1C[C@H](OC(C)=O)[C@H](OC(C)=O)[C@H]2[C@@]1(C)CC[C@H]1C(=O)O[C@H](c3ccoc3)C[C@]21C | > 15 | > 15 | > 10 | > 10 |  |  | 
COC(=O)[C@@H]1C[C@H](OC(=O)c2ccccc2)C(=O)[C@H]2[C@@]1(C)CC[C@H]1C(=O)O[C@H](c3ccoc3)C[C@]21C [HERKINORIN] | 0.13 | 12 |  | 1.17 | 1.32 | 140 | EC50 [17]: 0.5 µM; Emax [11]: 130%
